# From ChEMBL document CHEMBL1124746, “Synthesis and antitumor evaluation in mice of certain 7-deazapurine (pyrrolo[2,3-d]pyrimidine) and 3-deazapurine (imidazo[4,5-c]pyridine) nucleosides structurally related to sulfenosine, sulfinosine, and sulfonosine” (1990)
# Experiments:
# L1210 [1] = experiment: Tested for percent of L1210 cells killed by dose 173 mg/kg administered intraperitoneally; conditions: Mus musculus, route intraperitoneal
# L1210 [2] = experiment: Tested for post inoculation lifespan in L1210-inoculated mice at dose 173 mg/kg administered intraperitoneally; type: functional, Mus musculus; conditions: route intraperitoneal
# Procedure, shortened: (§1)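 Female BDF1 mice (~18 g) were inoculated ip on day 0 with 1 × 10⁶ L1210 cells and treated once ip 24 h later with drug in water (0.01 mL/g); saline controls. Groups had six mice. %T/C = mean life span treated / mean life span control × 100, with T/C ≥ 125 taken as significant. Deaths were assigned to leukemia or drug toxicity by timing and necropsy.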
# L1210 [3] = experiment: Tested for post inoculation lifespan in L1210-inoculated mice at dose 480 mg/kg administered intraperitoneally; type: functional, Mus musculus; conditions: route intraperitoneal
# Procedure, shortened: as §1
# L1210 [4] = experiment: Tested for percent of L1210 cells killed by dose 480 mg/kg administered intraperitoneally; type: functional, Mus musculus; conditions: route intraperitoneal
# Procedure, shortened: (§2)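 Female BDF1 mice (~18 g) were inoculated ip on day 0 with 1 × 10⁶ murine L1210 leukemia cells. They got a single ip bolus 24 h later of drug freshly dissolved in water, at 0.01 mL/g body weight. Controls received saline. The percentage of cells killed was estimated from residual leukemia body burden, using inoculum-response data relating inoculum size to postinoculation life span.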
# L1210 [5] = experiment: Tested for post inoculation lifespan in L1210-inoculated mice at dose 62 mg/kg administered intraperitoneally; type: functional, Mus musculus; conditions: route intraperitoneal
# Procedure, shortened: as §1
# L1210 [6] = experiment: Tested for percent of L1210 cells killed by dose 62 mg/kg administered intraperitoneally; type: functional, Mus musculus; conditions: route intraperitoneal
# Procedure, shortened: as §2
# L1210 [7] = experiment: Tested for percent of L1210 cells killed by dose 173 mg/kg administered intraperitoneally; type: functional, Mus musculus; conditions: route intraperitoneal
# Procedure, shortened: as §2
# L1210 [8] = experiment: Tested for post inoculation lifespan in L1210-inoculated mice at dose 288 mg/kg administered intraperitoneally; type: functional, Mus musculus; conditions: route intraperitoneal
# Procedure, shortened: as §1
# L1210 [9] = experiment: Tested for percent of L1210 cells killed by dose 288 mg/kg administered intraperitoneally; type: functional, Mus musculus; conditions: route intraperitoneal
# Procedure, shortened: as §2
# L1210 [10] = experiment: Tested for percent of L1210 cells killed by dose 104 mg/kg administered intraperitoneally; type: functional, Mus musculus; conditions: route intraperitoneal
# Procedure, shortened: as §2
# L1210 [11] = experiment: Tested for post inoculation lifespan in L1210-inoculated mice at dose 104 mg/kg administered intraperitoneally; type: functional, Mus musculus; conditions: route intraperitoneal
# Procedure, shortened: as §1
# L1210 [12] = experiment: Tested for percent of L1210 cells killed by dose 37 mg/kg administered intraperitoneally; type: functional, Mus musculus; conditions: route intraperitoneal
# Procedure, shortened: as §2
# L1210 [13] = experiment: Tested for post inoculation lifespan in L1210-inoculated mice at dose 37 mg/kg administered intraperitoneally; type: functional, Mus musculus; conditions: route intraperitoneal
# Procedure, shortened: as §1
# L1210 [14] = experiment: Tested for post inoculation lifespan in L1210-inoculated mice at dose 800 mg/kg administered intraperitoneally; type: functional, Mus musculus; conditions: route intraperitoneal
# Procedure, shortened: as §1
# L1210 [15] = experiment: Tested for percent of L1210 cells killed by dose 800 mg/kg administered intraperitoneally; type: functional, Mus musculus; conditions: route intraperitoneal
# Procedure, shortened: as §2
compound,measurement,setting,value
NSc1nc(N)nc2c1ccn2[C@H]1C[C@H](O)[C@@H](CO)O1,Cells killed,L1210 [1],46.64%
same,T/C,L1210 [2],112%
Nc1nc(S(N)(=O)=O)c2ccn(C3O[C@H](CO)[C@@H](O)[C@H]3O)c2n1 (stereo partly drawn),T/C,L1210 [3],100%
same,Cells killed,L1210 [4],0%
OC[C@H]1O[C@@H](n2ccc3c(S)ncnc32)C[C@@H]1O,T/C,L1210 [5],96%
same,Cells killed,L1210 [6],0%
Nc1nc([S+](N)[O-])c2ccn([C@@H]3C[C@@H](O)[C@H](CO)O3)c2n1 (stereo partly drawn),Cells killed,L1210 [7],0%
same,T/C,L1210 [2],100%
Nc1nc([S+](N)[O-])c2ccn(C3O[C@H](CO)[C@@H](O)[C@H]3O)c2n1 (stereo partly drawn),T/C,L1210 [8],115%
same,Cells killed,L1210 [9],76.93%
N[S+]([O-])c1ncnc2c1ccn2[C@@H]1C[C@@H](O)[C@H](CO)O1 (stereo partly drawn),T/C,L1210 [3],112%
same,Cells killed,L1210 [4],60.59%
NSc1ncnc2c1ccn2[C@H]1C[C@H](O)[C@@H](CO)O1,Cells killed,L1210 [10],2%
same,T/C,L1210 [11],101%
NS(=O)(=O)c1ncnc2c1ccn2[C@H]1C[C@H](O)[C@@H](CO)O1,T/C,L1210 [8],113%
same,Cells killed,L1210 [9],67.94%
Nc1nc(S)c2ccn([C@H]3C[C@H](O)[C@@H](CO)O3)c2n1,Cells killed,L1210 [10],35.63%
same,T/C,L1210 [11],105%
Nc1cc2c(ncn2C2O[C@H](CO)[C@@H](O)[C@H]2O)c(S)n1 (stereo partly drawn),Cells killed,L1210 [10],0%
same,T/C,L1210 [11],93%
Nc1nc(S)c2ccn(C3O[C@H](CO)[C@@H](O)[C@H]3O)c2n1 (stereo partly drawn),Cells killed,L1210 [12],0%
same,T/C,L1210 [13],90%
NSc1nc(N)nc2c1ccn2C1O[C@H](CO)[C@@H](O)[C@H]1O (stereo partly drawn),Cells killed,L1210 [10],66.6%
same,T/C,L1210 [11],111%
Nc1cc2c(ncn2C2O[C@H](CO)[C@@H](O)[C@H]2O)c([S+](N)[O-])n1 (stereo partly drawn),T/C,L1210 [14],102%
same,Cells killed,L1210 [15],16.32%
NSc1nc(N)cc2c1ncn2C1O[C@H](CO)[C@@H](O)[C@H]1O (stereo partly drawn),T/C,L1210 [5],103%
same,Cells killed,L1210 [6],21.86%
